Source: ChEMBL document CHEMBL1122229, “alpha-adrenoreceptor reagents. 1. Synthesis of some 1,4-benzodioxans as selective presynaptic alpha 2-adrenoreceptor antagonists and potential antidepressants” (J Med Chem, 1983)
Calls of active or inactive are those of the source. The calls are words filed in the database; no cut-off is given here.

Experiments:
[1] = test system: Alpha-2 adrenergic receptor (Rattus norvegicus); assay: In vitro presynaptic agonist potency at Alpha-2 adrenergic receptor in rat or mouse vas deferens relative to clonidine; IA means inactive
[2] = In vitro antagonism at Alpha-2 adrenergic receptor in rat or mouse vas deferens relative to RX781094.; format: functional
How it was run: (§1)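 Prostatic half of vas deferens from male Sprague–Dawley rats (200–250 g; Krebs, 30 °C, 95% O2/5% CO2, 0.1 Hz, 3-ms, 40 V) or from mice (magnesium-free Krebs, 100–140 V). Tension 0.5 g; isometric twitch recording. […] The concentration giving 50% reversal of the inhibition was compared with standard 5 in the same tissue.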

[3] = biological target: T1, Adrenergic receptor alpha-1 (Rattus norvegicus) (UniProt P15823+P23944+P43140); assay: Ratio of presynaptic antagonist potency to postsynaptic antagonist potency; format: functional
[4] = biological target: T1, Adrenergic receptor alpha-1 (Rattus norvegicus); assay: In vitro postsynaptic antagonist potency at alpha-1 adrenergic receptor in rat anococcygeus relative to compound 5 (RX781094); format: functional
[5] = biological target: T1, Adrenergic receptor alpha-1 (Rattus norvegicus); assay: In vitro postsynaptic agonist potency at alpha-1 adrenergic receptor in rat anococcygeus muscle relative to phenylephrine; format: functional, tissue-based
[6] = test system: Alpha-2 adrenergic receptor (Rattus norvegicus); assay: In vitro presynaptic agonist potency at alpha-2 adrenergic receptor in rat or mouse vas deferens relative to clonidine; IA means inactive
[7] = biological target: T2, Adrenergic receptor alpha-2 (Rattus norvegicus) (UniProt P22086+P19328+P22909); assay: In vitro presynaptic agonist potency at alpha-2 adrenergic receptor in rat or mouse vas deferens relative to clonidine; format: functional, tissue-based
How it was run: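 Field-stimulated rat or mouse vas deferens under 0.5 g tension, at 0.1 Hz with 3-ms pulses, 30 °C, gassed with 95% O2/5% CO2. Contractions were recorded isometrically. Standard dose-response curves were run before and after each analogue curve. Potency was expressed relative to the standard in the same experiment.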

[8] = biological target: T1, Adrenergic receptor alpha-1 (Rattus norvegicus); assay: In vitro postsynaptic antagonist potency at alpha-1 adrenergic receptor in rat anococcygeus relative to compound 5 (RX781094); IA means compound is inactive.; format: functional
[9] = biological target: T1, Adrenergic receptor alpha-1 (Rattus norvegicus); assay: In vitro postsynaptic agonist potency at alpha-1 adrenergic receptor in rat anococcygeus muscle relative to phenylephrine; IA means inactive.; format: functional, tissue-based
How it was run: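 Rat anococcygeus muscle (male Sprague–Dawley rats, 200–250 g) suspended at 0.5 g initial tension in a 50-mL organ bath. […] Standard dose-response curves were run before and after the analogue's curve.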

[10] = test system: Alpha-1 adrenergic receptor (Rattus norvegicus); assay: In vitro postsynaptic agonist potency at alpha-1 adrenergic receptor in rat anococcygeus.
[11] = biological target: T1, Adrenergic receptor alpha-1 (Rattus norvegicus); assay: In vitro postsynaptic antagonist potency at alpha-1 adrenergic receptor in rat anococcygeus.; format: functional
[12] = biological target: T3, Adenosine receptor A2b (Rattus norvegicus) (UniProt P29276); assay: In vitro presynaptic antagonist potency at alpha-2 adrenergic receptor in rat or mouse vas deferens; IA means inactive; format: functional
T3 sequence (whole entry): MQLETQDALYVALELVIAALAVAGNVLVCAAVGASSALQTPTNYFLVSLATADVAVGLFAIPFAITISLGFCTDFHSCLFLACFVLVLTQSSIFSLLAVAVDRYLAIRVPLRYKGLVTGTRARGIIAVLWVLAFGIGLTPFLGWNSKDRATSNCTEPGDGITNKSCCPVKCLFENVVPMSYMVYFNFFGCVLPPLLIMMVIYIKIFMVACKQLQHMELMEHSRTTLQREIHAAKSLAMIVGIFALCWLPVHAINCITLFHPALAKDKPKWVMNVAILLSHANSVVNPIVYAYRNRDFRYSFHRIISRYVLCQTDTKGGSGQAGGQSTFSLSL
How it was run: as §1

[13] = biological target: T4, Adrenergic receptor alpha-2 (Rattus norvegicus, UniProt P22086+P19328+P22909); assay: Alpha-2 adrenergic receptor pA2 value against clonidine in vitro experiment in rat vas deferens; format: tissue-based
T4 sequence (P22086 whole entry): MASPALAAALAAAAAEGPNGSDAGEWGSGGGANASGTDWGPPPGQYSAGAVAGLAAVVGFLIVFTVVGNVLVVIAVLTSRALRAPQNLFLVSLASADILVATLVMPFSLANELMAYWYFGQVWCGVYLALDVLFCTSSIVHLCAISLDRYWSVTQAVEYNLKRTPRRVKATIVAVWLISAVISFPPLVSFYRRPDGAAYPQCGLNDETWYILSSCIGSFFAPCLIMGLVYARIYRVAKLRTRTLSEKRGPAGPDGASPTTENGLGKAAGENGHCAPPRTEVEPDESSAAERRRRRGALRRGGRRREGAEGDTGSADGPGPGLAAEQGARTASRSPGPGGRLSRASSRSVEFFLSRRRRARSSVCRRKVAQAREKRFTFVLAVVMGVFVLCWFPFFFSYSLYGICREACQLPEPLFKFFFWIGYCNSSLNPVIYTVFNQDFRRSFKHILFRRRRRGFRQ
T4 sequence (P19328 whole entry): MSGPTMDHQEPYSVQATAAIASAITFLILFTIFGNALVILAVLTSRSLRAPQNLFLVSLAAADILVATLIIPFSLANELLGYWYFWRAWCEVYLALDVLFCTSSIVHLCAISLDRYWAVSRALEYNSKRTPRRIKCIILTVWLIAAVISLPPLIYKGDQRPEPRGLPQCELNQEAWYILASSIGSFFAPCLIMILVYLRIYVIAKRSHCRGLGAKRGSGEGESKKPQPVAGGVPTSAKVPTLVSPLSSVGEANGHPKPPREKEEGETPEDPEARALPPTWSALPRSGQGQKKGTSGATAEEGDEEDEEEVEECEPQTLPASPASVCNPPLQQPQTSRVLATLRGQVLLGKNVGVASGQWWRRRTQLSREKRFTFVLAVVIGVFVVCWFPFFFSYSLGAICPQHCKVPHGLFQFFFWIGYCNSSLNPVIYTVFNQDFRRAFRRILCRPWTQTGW
T4 sequence (P22909 whole entry): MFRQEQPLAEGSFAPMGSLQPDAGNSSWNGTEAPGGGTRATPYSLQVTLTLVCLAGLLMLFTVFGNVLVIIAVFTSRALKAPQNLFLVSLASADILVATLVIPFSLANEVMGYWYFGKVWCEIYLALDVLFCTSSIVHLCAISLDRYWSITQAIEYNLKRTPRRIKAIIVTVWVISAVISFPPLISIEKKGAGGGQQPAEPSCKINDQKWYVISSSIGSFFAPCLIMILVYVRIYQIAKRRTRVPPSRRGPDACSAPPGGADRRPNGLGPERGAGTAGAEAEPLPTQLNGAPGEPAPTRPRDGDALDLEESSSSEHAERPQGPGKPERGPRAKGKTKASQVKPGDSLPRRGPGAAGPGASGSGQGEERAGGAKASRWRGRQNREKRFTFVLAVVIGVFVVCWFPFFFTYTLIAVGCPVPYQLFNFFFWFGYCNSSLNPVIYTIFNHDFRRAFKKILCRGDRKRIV
How it was run: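 pA2 was obtained by Arunlakshana–Schild analysis at postsynaptic α1 (anococcygeus) or presynaptic α2 (vas deferens) sites. Values are mean ± SEM of at least six experiments.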

[14] = biological target: T5, Adrenergic receptor alpha-1 (Rattus norvegicus, UniProt P15823+P23944+P43140); assay: alpha-1 adrenergic receptor pA2 value against norepinephrine in vitro experiment in rat anococcygeus
T5 sequence (P15823 whole entry): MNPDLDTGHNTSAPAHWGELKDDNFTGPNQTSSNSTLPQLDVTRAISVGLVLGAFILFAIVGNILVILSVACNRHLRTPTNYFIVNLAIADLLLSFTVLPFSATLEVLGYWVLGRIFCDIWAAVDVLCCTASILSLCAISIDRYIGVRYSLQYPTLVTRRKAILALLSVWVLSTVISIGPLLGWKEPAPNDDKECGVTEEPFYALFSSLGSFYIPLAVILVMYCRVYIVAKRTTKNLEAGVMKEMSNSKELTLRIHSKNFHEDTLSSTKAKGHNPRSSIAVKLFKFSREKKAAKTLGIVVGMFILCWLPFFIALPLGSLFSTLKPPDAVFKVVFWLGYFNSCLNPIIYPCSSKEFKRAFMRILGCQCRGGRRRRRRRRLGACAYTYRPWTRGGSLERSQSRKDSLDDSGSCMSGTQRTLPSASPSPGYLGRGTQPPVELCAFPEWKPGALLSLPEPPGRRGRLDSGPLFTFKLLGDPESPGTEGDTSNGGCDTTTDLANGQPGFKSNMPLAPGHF
T5 sequence (P23944 whole entry): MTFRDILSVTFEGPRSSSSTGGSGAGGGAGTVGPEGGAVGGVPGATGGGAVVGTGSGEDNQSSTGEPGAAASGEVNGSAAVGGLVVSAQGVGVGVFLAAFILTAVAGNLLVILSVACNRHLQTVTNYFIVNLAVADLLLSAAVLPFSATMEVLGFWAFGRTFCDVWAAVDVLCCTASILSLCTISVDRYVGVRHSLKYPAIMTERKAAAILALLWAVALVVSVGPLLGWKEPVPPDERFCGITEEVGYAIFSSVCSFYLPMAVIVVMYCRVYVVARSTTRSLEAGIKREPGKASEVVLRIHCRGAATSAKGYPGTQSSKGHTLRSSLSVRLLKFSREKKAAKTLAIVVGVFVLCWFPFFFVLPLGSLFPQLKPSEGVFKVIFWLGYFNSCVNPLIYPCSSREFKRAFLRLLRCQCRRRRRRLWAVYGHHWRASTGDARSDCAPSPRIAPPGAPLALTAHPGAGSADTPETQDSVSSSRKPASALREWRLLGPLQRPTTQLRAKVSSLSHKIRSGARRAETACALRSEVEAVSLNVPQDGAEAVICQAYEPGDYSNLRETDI
T5 sequence (P43140 whole entry): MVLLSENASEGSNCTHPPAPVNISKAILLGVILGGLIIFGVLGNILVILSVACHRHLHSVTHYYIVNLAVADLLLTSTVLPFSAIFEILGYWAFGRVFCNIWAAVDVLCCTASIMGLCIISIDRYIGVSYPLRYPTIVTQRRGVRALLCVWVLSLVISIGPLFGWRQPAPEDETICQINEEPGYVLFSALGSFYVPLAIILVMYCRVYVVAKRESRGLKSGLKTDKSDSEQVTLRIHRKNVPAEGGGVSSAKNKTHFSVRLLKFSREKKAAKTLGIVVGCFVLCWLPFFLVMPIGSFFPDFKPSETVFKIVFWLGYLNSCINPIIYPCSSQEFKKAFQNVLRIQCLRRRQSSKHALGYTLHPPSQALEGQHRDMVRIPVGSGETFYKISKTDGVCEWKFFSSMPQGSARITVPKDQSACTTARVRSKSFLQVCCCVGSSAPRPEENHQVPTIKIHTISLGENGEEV

[15] = biological target: T2, Adrenergic receptor alpha-2 (Rattus norvegicus); assay: In vitro presynaptic antagonist potency at alpha-2 adrenergic receptor in rat or mouse vas deferens relative to compound 5 (RX781094); format: functional, tissue-based
How it was run: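 Prostatic halves of rat vas deferens (male Sprague–Dawley rats, 200–250 g; Krebs, 30 °C, 95% O2/5% CO2; 3-ms, 40 V, 0.1 Hz field pulses) or mouse vas deferens (Mg-free Krebs, 30 °C; 3-ms pulses, 0.1 Hz, 100–140 V) were used, with isometric twitch recording. […] The concentration giving 50% reversal was compared with the RX781094 standard in the same tissue.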

[16] = Selectivity ratio of presynaptic antagonist potency to postsynaptic antagonist potency; format: functional
How it was run: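 Selectivity ratio is the antilog of the difference between pA2 values at presynaptic α2- and postsynaptic α1-adrenoreceptors. pA2 values were derived by the Arunlakshana–Schild method, each a mean ± SEM of at least six experiments.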

[17] = biological target: T2, Adrenergic receptor alpha-2 (Rattus norvegicus); assay: In vitro presynaptic agonist potency at alpha-2 adrenergic receptor in rat or mouse vas deferens relative to clonidine; IA means inactive; format: functional, tissue-based
How it was run: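 Field-stimulated rat or mouse vas deferens (Krebs, 30 °C, 95% O2/5% CO2, 3-ms pulses at 0.1 Hz) with isometric twitch recording. […] Standard dose-response curves were run before and after the analogue's curve.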

[18] = Ratio of pA2 value against alpha2 to alpha-1 adrenoceptor
How it was run: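 α2/α1 selectivity was taken as the antilog of the difference between the pA2 values at α2- and α1-adrenoreceptors.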

SMILES	Antagonist potency [4]	Agonist potency [5]	Antagonist potency [6]	Agonist potency [7]	Antagonist potency [8]	Agonist potency [9]	further results
Brc1cc2c(cc1Br)OC(C1=NCCN1)CO2 (stereo not given)	0.1	0.02	–	–	–	–	Agonist potency [1]: inactive; Antagonist potency [2]: 0.001; Selectivity [3]: 0.01
Nc1noc(C2COc3ccccc3O2)n1 (stereo not given)	–	–	inactive	0.0001	inactive	inactive	–
Oc1cc2c(cc1O)OC(C1=NCCN1)CO2 (stereo not given)	–	–	–	0.0006	–	–	Agonist potency [10]: 0.018; Antagonist potency [11]: > 6; Antagonist potency [12]: inactive
COc1ccccc1OCC1=NCCN1	–	10	inactive	0.001	inactive	–	–
CCn1ccnc1CC1COc2ccccc2O1 (stereo not given) [IMILOXAN]	0.036	–	–	–	–	inactive	pA2 [13]: 6.98; pA2 [14]: 4.85; Antagonist potency [15]: 0.02; Selectivity [16]: 0.53; Agonist potency [17]: inactive; Selectivity [18]: 135
